Results: ChEMBL document CHEMBL1140048, “NO-donors. Part 17: Synthesis and antimicrobial activity of novel ketoconazole-NO-donor hybrid compounds” (Bioorg Med Chem, 2008)
≈ marks a conversion by molar mass, not a printed value.

Columns and labels:
[1] = system: Candida; experiment: Antifungal activity against Candida sp. by microdilution assay; format: functional
Procedure, shortened: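 Broth microdilution per NCCLS guidelines in RPMI 1640 (L-glutamine, MOPS, no bicarbonate). An 8 mM stock in DMSO/methanol (1:10) was serially diluted twofold in medium; NONOate sodium salts were diluted in 0.1 M NaOH, with only the final step in medium, used at once. Final inoculum 6×10^3 CFU/mL, 30 °C, 24 h. MIC read nephelometrically as the lowest dilution with no visible growth.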

[2] = system: Aspergillus fumigatus; experiment: Ratio of MIC for drug to ketoconazole against Aspergillus fumigatus; format: functional
Procedure, shortened: (§1)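 FIC is calculated as the MIC of the test compound divided by the MIC of ketoconazole. Both MICs come from 24 h NCCLS broth microdilution in RPMI 1640/MOPS, starting from an 8 mM stock in twofold dilutions, at 6×10^3 CFU/mL. Incubation is at 37 °C for A. fumigatus and A. terreus and at 30 °C for the other strains.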

[3] = system: Aspergillus fumigatus; experiment: Antifungal activity against Aspergillus fumigatus after 24 hrs by broth microdilution method; format: functional
Procedure, shortened: (§2)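 Broth microdilution per NCCLS in RPMI 1640 (L-glutamine, MOPS, no bicarbonate). An 8 mM stock in DMSO/methanol 1:10 is serially diluted twofold; NONOate salts go through 0.1 M NaOH, with only the last step in medium. Inoculum is 6×10^3 CFU/mL final. A. fumigatus and A. terreus are incubated 24 h at 37 °C; others at 30 °C. MIC is the lowest dilution without visible growth, read nephelometrically.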

[4] = system: Nakaseomyces glabratus; experiment: Antifungal activity against Candida glabrata after 24 hrs by broth microdilution method; format: functional; procedure, shortened: as §2
[5] = system: Aspergillus terreus; experiment: Ratio of MIC for drug to ketoconazole against Aspergillus terreus; format: functional; procedure, shortened: as §1
[6] = system: Aspergillus niger; experiment: Antifungal activity against Aspergillus niger after 24 hrs by broth microdilution method; format: functional; procedure, shortened: as §2
[7] = system: Aspergillus terreus; experiment: Antifungal activity against Aspergillus terreus after 24 hrs by broth microdilution method; format: functional; procedure, shortened: as §2
[8] = system: Candida albicans; experiment: Antifungal activity against Candida albicans after 24 hrs by broth microdilution method; format: functional; procedure, shortened: as §2
[9] = system: Penicillium chrysogenum; experiment: Antifungal activity against Penicillium notatum after 24 hrs by broth microdilution method; format: functional; procedure, shortened: as §2
[10] = system: Aspergillus niger; experiment: Ratio of MIC for drug to ketoconazole against Aspergillus niger; format: functional; procedure, shortened: as §1
[11] = system: Sporobolomyces salmonicolor; experiment: Antifungal activity against Sporobolomyces salmonicolor after 24 hrs by broth microdilution method; format: functional; procedure, shortened: as §2
[12] = system: Fusarium oxysporum; experiment: Antifungal activity against Fusarium oxysporum after 24 hrs by agar diffusion method
[13] = system: Fusarium oxysporum; experiment: Ratio of MIC for drug to ketoconazole against Fusarium oxysporum; format: functional
[14] = system: Candida albicans; experiment: Ratio of MIC for drug to ketoconazole against Candida albicans; format: functional; procedure, shortened: as §1
[15] = system: Sporobolomyces salmonicolor; experiment: Ratio of MIC for drug to ketoconazole against Sporobolomyces salmonicolor; format: functional; procedure, shortened: as §1
[16] = system: Nakaseomyces glabratus; experiment: Ratio of MIC for drug to ketoconazole against Candida glabrata; format: functional; procedure, shortened: as §1
[17] = system: Penicillium chrysogenum; experiment: Ratio of MIC for drug to ketoconazole against Penicillium notatum; format: functional; procedure, shortened: as §1

| Structure (SMILES) | MIC [3] [µM] | MIC [4] [µM] | MIC [6] [µM] | MIC [7] [µM] | MIC [8] [µM] | MIC [9] [µM] | MIC [11] [µM] | MIC [12] [µM] | MIC [1] [µg/mL] | Ratio [2] | Ratio [5] | Ratio [10] | Ratio [13] | Ratio [14] | Ratio [15] | Ratio [16] | Ratio [17] |
| --- | --- | --- | --- | --- | --- | --- | --- | --- | --- | --- | --- | --- | --- | --- | --- | --- | --- |
| NCCCN(CCCN)N(O)N=O | – | – | – | – | – | – | – | – | 5000 (≈ 26.1 mM) | – | – | – | – | – | – | – | – |
| NCCN(CCN)/[N+]([O-])=N/O | – | – | – | – | – | – | – | – | 2000 (≈ 12.3 mM) | – | – | – | – | – | – | – | – |
| Clc1ccc([C@@]2(Cn3ccnc3)OC[C@H](COc3ccc(N4CCNCC4)cc3)O2)c(Cl)c1 | 2000 (≈ 979 µg/mL) | 50 (≈ 24.5 µg/mL) | 2000 (≈ 979 µg/mL) | 2000 (≈ 979 µg/mL) | 25 (≈ 12.2 µg/mL) | 250 (≈ 122 µg/mL) | 25 (≈ 12.2 µg/mL) | 2000 (≈ 979 µg/mL) | – | 32 | 64 | 32 | 4 | 1 | 16 | 4 | 31.25 |
| O=C(CO/N=[N+](\[O-])N1CCCC1)N1CCN(c2ccccc2)CC1 | > 2000 | > 2000 | > 2000 | > 2000 | > 2000 | > 2000 | > 2000 | > 2000 | – | – | – | – | – | – | – | – | – |
| O=C(CO[N+](=O)[O-])N1CCN(c2ccccc2)CC1 | > 2000 | > 2000 | > 2000 | > 2000 | > 2000 | > 2000 | > 2000 | > 2000 | – | – | – | – | – | – | – | – | – |

Further lines, with some results ahead:

| MIC [3] [µM] | MIC [4] [µM] | MIC [6] [µM] | MIC [7] [µM] | MIC [8] [µM] | MIC [9] [µM] | MIC [11] [µM] | MIC [12] [µM] | Structure (SMILES) | MIC [1] [µg/mL] | Ratio [2] | Ratio [5] | Ratio [10] | Ratio [13] | Ratio [14] | Ratio [15] | Ratio [16] | Ratio [17] |
| --- | --- | --- | --- | --- | --- | --- | --- | --- | --- | --- | --- | --- | --- | --- | --- | --- | --- |
| > 2000 | > 2000 | > 2000 | > 2000 | > 2000 | > 2000 | > 2000 | > 2000 | CC(C)(CO[N+](=O)[O-])C(=O)N1CCN(c2ccccc2)CC1 | – | – | – | – | – | – | – | – | – |
| > 2000 | > 2000 | > 2000 | > 2000 | > 2000 | > 2000 | > 2000 | > 2000 | O=[N+]([O-])OCCN1CCN(c2ccccc2)CC1 | – | – | – | – | – | – | – | – | – |
| > 2000 | > 2000 | > 2000 | > 2000 | > 2000 | > 2000 | > 2000 | > 2000 | [O-]/[N+](=N\O)N1CCN(c2ccccc2)CC1 | – | – | – | – | – | – | – | – | – |
| > 2000 | > 2000 | > 2000 | > 2000 | > 2000 | > 2000 | > 2000 | > 2000 | CCO/N=[N+](\[O-])N1CCN(c2ccccc2)CC1 | – | – | – | – | – | – | – | – | – |
